The source of these data is paper PMC5846678 (Bioorganic & medicinal chemistry letters, 2017).

The subject of data set [1] is IGF1R/IR. Briefly: microPET imaging in mice. It counts as in vivo, C57BL/6 mice. Put shortly:
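Male C57BL/6 mice (N = 2) under anaesthesia on an Inveon microPET. The 18F-labelled test compound was formulated in 5% ethanol/normal saline and sterile-filtered. 0.2 ± 0.05 mCi was given via tail vein at the start of acquisition. A 68Ge transmission scan was used for attenuation correction. List-mode data were collected for 60 min, Fourier-rebinned, reconstructed by filtered back-projection and expressed as nCi/cc. Images were summed 0–10 and 0–60 min. ROI time-activity curves were drawn for brain, heart, muscle and thalamus.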

In data set [2] the test system is IGF1R/IR. Description: biodistribution in rats 120 min post injection. It is filed as in vivo, Sprague-Dawley rats.
Data set [3] deals with IGF1R/IR. Description: microPET imaging in rats. It is filed as in vivo, Sprague-Dawley rats. Conditions: time frames 1-10 min and 81-90 min, tail vein injection. Put shortly: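 Anaesthetised male Sprague-Dawley rats (N = 2) were imaged on an Inveon microPET after tail-vein injection of 0.2 ± 0.05 mCi 18F-labelled test compound in 5% ethanol/normal saline, with acquisition starting at injection. A 68Ge transmission scan provided attenuation correction. List-mode data were collected for 90 min, Fourier-rebinned, reconstructed by filtered back-projection and expressed as nCi/cc. Coronal images were summed 0–10 and 81–90 min. ROI time-activity curves covered heart, muscles and brain.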

The subject of another data set is IGF1R. Conditions: autoradiography; cited from earlier work.
For data set [4] the following is noted: pharmacokinetic analysis, DIPG mice models; cited from earlier work.

With `C[C@@]1(C(=O)Nc2ccc([18F])nc2)CCCN1c1nc(Nc2cc(C3CC3)[nH]n2)c2cccn2n1` [[^18F]BMS-754807], in the data set with IGF1R/IR [1] (microPET), the “brain activity of the radiotracer” value is “no noticeable brain activity”, the uptake in heart result is “High uptake” and the uptake in muscles result is listed as “High uptake”. In the data set with IGF1R/IR [1] (microPET time activity curves), the “time of peak brain level of activity post-injection” value is “less than 1 min”. Moreover, in the data set on IGF1R/IR [2], the binding in lung entry is recorded as “negligible binding”, the binding in spleen result is “negligible binding”, the binding in stomach entry was “low binding” and the “bone uptake ([18F]defluorination)” value is “no bone uptake”. In the data set on IGF1R/IR [2], the radioactivity in brain result was “low levels of radioactivity”, the uptake in heart result is given as “significant uptake”, the “uptake in large intestine” value was “moderate uptake” and the uptake in liver result is recorded as “moderate uptake”. Also, in the data set on IGF1R/IR [2], the uptake in pancreas entry was “significant uptake” and the “uptake in small intestine” value is “unusually higher uptake”. Further, the “radioligand accumulation in brain” value with IGF1R/IR [3] is on record as “negligible”. Also, the “binding in grade IV glioblastoma (GBM) in comparison to control brain tissues” value with IGF1R was 5.25 times.
Consider `C[C@@]1(C(=O)Nc2ccc(F)nc2)CCCN1c1nc(Nc2cc(C3CC3)n[nH]2)c2cccn2n1` [BMS-754807], for which the “concentration in tumor tissue” value in data set [4] is listed as “low concentration”.
